{"data": "Assay results from different studies", "note": "Protocols differ between the studies behind these lines."}
{"SMILES": "COC(=O)C1CCN(C(=O)c2ccc(NCc3cnc4nc(N)nc(N)c4n3)cc2)CC1", "tested on": "Cytochrome P450 2C9 (CYP2C9, Homo sapiens, UniProt P11712)", "assay": "enzyme activity, inhibitor, luciferase", "setting": "10 µM", "quantity": "inhibition", "value": "-7.15%"}
{"SMILES": "Nc1c2c(nc3c1C(c1cccc([N+](=O)[O-])c1)c1ccc(OS(=O)(=O)c4ccc(F)cc4)cc1O3)CCCC2 (stereo not drawn)", "tested on": "SH-SY5Y", "assay": "cell growth or viability, MTT", "setting": "6.3 µM", "quantity": "viability", "value": "63.4%"}
{"SMILES": "CCCCCn1nc(C(=O)Nc2cccc3ccccc23)c2ccccc21", "assay": "metabolic stability", "system": "Sprague-Dawley rat, liver microsomes", "setting": "1 µM, pH 7.4", "quantity": "half-life", "value": "1.61 min"}
{"SMILES": "CCC[C@@](N)(CO)CCc1ccc(OCCCCCC(C)C)cc1", "system": "mouse, plasma", "setting": "oral, 10 mg/kg", "quantity": "AUC(0-t)", "value": "0.227 µM·h"}
{"SMILES": "COc1cc2c(cc1NC(=O)c1ccc(C(C)(C)C#N)cc1)CCCCC2", "tested on": "NHDF", "assay": "cell growth or viability, ATP luminescence", "setting": "24 h", "quantity": "CC50", "value": "3.57 µM"}
{"SMILES": "C[C@]12CC[C@H](O)CC1=CC[C@@H]1[C@@H]2CC[C@]2(C)C(n3cnc4ccccc43)=CC[C@@H]12.Cl", "system": "mouse, plasma", "setting": "oral, 10 mg/kg", "quantity": "AUC(0-t)", "value": "26.1 ng·h/mL"}
{"SMILES": "CCCCCCCCCCOc1cc2c(O)c(C(=O)OCC)cnc2cc1OCC", "tested on": "CHO", "assay": "cell growth or viability", "setting": "72 h", "quantity": "IC50", "value": "> 100 µM"}
{"SMILES": "O=C(Nc1ccc(Cl)cc1)Nc1cccc(-c2cccc(N3CCCC3)n2)c1", "assay": "metabolic stability", "system": "rat, liver microsomes", "setting": "pH 7.4", "quantity": "half-life", "value": "13.4 min"}
{"SMILES": "Nc1c2c(nc3c1C(c1ccc(Cl)c(Cl)c1)c1ccc(OCC(=O)c4ccc(Cl)cc4)cc1O3)CCCC2 (stereo not drawn)", "tested on": "SH-SY5Y", "assay": "cell growth or viability, MTT", "setting": "6.3 µM", "quantity": "viability", "value": "71.6%"}
{"SMILES": "Cc1cc(C)nc(Nc2ncc(C(=O)NCCc3c(C)[nH]c4ccccc34)cn2)c1", "assay": "chemical stability", "system": "simulated intestinal fluid", "setting": "10 µM, pH 6.8", "quantity": "half-life", "value": "197 min"}
{"SMILES": "COc1ccc(S(=O)(=O)Oc2ccc3c(c2)Oc2nc4c(c(N)c2C3c2cccc(OC)c2)CCCC4)cc1 (stereo not drawn)", "tested on": "SH-SY5Y", "assay": "cell growth or viability, MTT", "setting": "100 µM", "quantity": "viability", "value": "48.9%"}
{"SMILES": "C[C@]12CC[C@H](n3ccnc3)CC1=CC[C@@H]1[C@@H]2CC[C@]2(C)C(n3cnc4ccccc43)=CC[C@@H]12.Cl", "system": "male CD-1 mouse, plasma", "setting": "oral, 10 mg/kg", "quantity": "bioavailability", "value": "> 100%"}
